CRFBP-R2 agonist – agonists of human CRF-binding protein/CRF-R2 receptor complex; HEK293 CRF-R2/CRF-BP, calcium dye fluorescence (FLIPR); percent of saturating CRF peptide response; AID 588473; 350,000 tested, 0.46% active; activation, % at 13.2 µM;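 active = activation of at least 50%, plus an integration ratio under a set limit after plate pattern correction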;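 also: plate controls were neutral control wells without compound for no effect and CRF at EC100 for full effect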
DDE Tn6 FP inh – inhibitors of Tn6 peptide binding to human fibrin DD(E). P02675. Fibrin DD(E) TRITC-Tn6 fluorescence polarization displacement. inhibition, % at 8.3 µM. 370,000 tested, 0.21% active;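 active = inhibition above a per-campaign cutoff: mean of compounds within control limits plus 3 SD, cut at about 15% in these data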;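 also: 0% = median of all compound wells on the plate and 100% = blocking peptide control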
KLK7 zymogen act – proKLK7 (human) activation, primary screen; P49862; AID 652039; purified proKLK7, EDANS-DABCYL substrate fluorescence; 100% is mature enzyme control, 0% vehicle; 370,000 tested, 0.9% active; activation, % at 7 µM;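 active = activation above the mean of all tested compounds plus 3 SD, computed per campaign excluding outliers beyond control limits, cut at about 13% in these data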
NRP1-CendR mod – alters CendR peptide binding to human NRP-1. O14786. FAM-RPARPAR peptide binding to NRP-1, fluorescence polarization. inhibition, % at 25 µM. 360,000 tested, 0.85% active. AID 602438;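 active = inhibition or corrected inhibition above about 18%, plus a signal ratio from 0.5 to 1.5, limit read from the data, passing the limit was not always enough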
CRFBP-R2 block – blocks CRF-induced signaling of the CRF-BP/CRF-R2 complex. 350,000 tested, 0.59% active. inhibition, % at 11.8 µM. HEK293 CRF-R2/CRF-BP, CRF-induced calcium fluorescence;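 active = inhibition of the ligand-induced calcium signal above about 50% at the single tested concentration, limit read from the data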
Tn7 DDE FP – disrupts Tn7 cyclic peptide binding to fibrin D-Dimer-E complex. inhibition, % at 8.3 µM. AID 720508. 370,000 tested, 0.13% active. P02675. FP displacement of FITC-Tn7 peptide from fibrin DD(E); 0% = median of compound wells per plate;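 active = inhibition above the mean of compounds falling within the control limits plus 3 SD of them, cut at about 14% in these data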;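 also: 0% = plate median of compound wells and 100% = 10 µM Aha-Tn7 peptide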
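Assay system: Fibrin-DD(E) protein isolated from polymerized human fibrin clots; read-out basis: percent inhibition; medium: Tris/NaCl/CaCl2 buffer, pH 7.8; signal: FP measurement; incubation: 10 min plus 3 h, room temperature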
Tn6 DDE ctr – counter-screen for inhibitors of Tn6 peptide binding to fibrin DD(E); shares compounds with DDE Tn6 FP inh; TRITC-Tn6 fluorescence polarization displacement; 0% = median of compound wells, not DMSO; inhibition, % at 8.3 µM; 680 tested, 2% active;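 active = inhibition above the mean of test compounds lying between the control limits plus 3 SD of those, cut at about 14% in these data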;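 also: 0% = median of compound wells and 100% = wells with Aha-Tn7 blocking peptide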
Tn6 DDE conf – DD(E)-Tn6 binding inhibition, FP confirmation; shares compounds with DDE Tn6 FP inh; FP displacement of TRITC-Tn6 peptide from DD(E); 0% = per-plate median of test wells; inhibition, % at 8.3 µM; 680 tested, 10% active; AID 720631;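 active = inhibition above the mean of compounds lying within the control limits plus 3 SD, cut at about 16% in these data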;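 also: 100% = high control wells holding a competing inhibitor peptide at 10 µM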
An asterisk follows results filed as active. This is a sample that favours compounds with a hit; in the whole collection about 2.9% have one here.

How did COc1ccc(-c2oc3ccc(-c4cc(OC)c(OC)c(OC)c4)cc3c2-c2ccc(OC)cc2)cc1 do in these assays?
CRFBP-R2 agonist: -0.6; DDE Tn6 FP inh: 6.8; KLK7 zymogen act: 0.2; CRFBP-R2 block: 5.7; Tn7 DDE FP: -9.0

What do the screens show for `CC(C)(C)C(=O)OC12CCCN(C1)/C(=C/c1ccc(C#N)cc1)C2` (stereo not drawn)?
DDE Tn6 FP inh: -4.0; KLK7 zymogen act: 0.1; Tn7 DDE FP: 0.4

Results for COCCCNc1ncnc2c1sc1nc(-c3ccco3)c3c(c12)CC(C)(C)OC3 ?
CRFBP-R2 agonist: 0.2; DDE Tn6 FP inh: 18.1*; KLK7 zymogen act: -19.4; NRP1-CendR mod: -19.6; CRFBP-R2 block: -18.3; Tn7 DDE FP: 5.7; Tn6 DDE ctr: -3.3; Tn6 DDE conf: -11.8

Results for COc1cccc(/C=N/NC(=O)c2cc(C34CC5CC(CC(C5)C3)C4)[nH]n2)c1 ?
CRFBP-R2 agonist: 2.4; DDE Tn6 FP inh: -0.6; KLK7 zymogen act: 1.6; NRP1-CendR mod: -1.5; CRFBP-R2 block: 7.9; Tn7 DDE FP: 0.6

What do the screens show for `Cc1ccc(S(=O)(=O)CCC(=O)OCCOc2cccc(Br)c2)cc1`?
CRFBP-R2 agonist: -0.6; DDE Tn6 FP inh: 15.4*; KLK7 zymogen act: 1.0; NRP1-CendR mod: -1.0; CRFBP-R2 block: 5.2; Tn7 DDE FP: -5.3; Tn6 DDE ctr: 6.9; Tn6 DDE conf: 8.2
